Experimental data as given in ChEMBL document CHEMBL2163259, “ADME-guided design and synthesis of aryloxanyl pyrazolone derivatives to block mutant superoxide dismutase 1 (SOD1) cytotoxicity and protein aggregation: potential application for the treatment of amyotrophic lateral sclerosis” (J Med Chem, 2012).
The source made the active and inactive calls. The calls are words filed in the database; no cut-off is given here.

How the values were obtained:
[1] = target: Sodium-dependent dopamine transporter (Homo sapiens) (UniProt Q01959); assay: Inhibition of human dopamine transporter at 10 uM by radioligand displacement assay
Sequence of Sodium-dependent dopamine transporter (Homo sapiens) (Q01959 whole entry): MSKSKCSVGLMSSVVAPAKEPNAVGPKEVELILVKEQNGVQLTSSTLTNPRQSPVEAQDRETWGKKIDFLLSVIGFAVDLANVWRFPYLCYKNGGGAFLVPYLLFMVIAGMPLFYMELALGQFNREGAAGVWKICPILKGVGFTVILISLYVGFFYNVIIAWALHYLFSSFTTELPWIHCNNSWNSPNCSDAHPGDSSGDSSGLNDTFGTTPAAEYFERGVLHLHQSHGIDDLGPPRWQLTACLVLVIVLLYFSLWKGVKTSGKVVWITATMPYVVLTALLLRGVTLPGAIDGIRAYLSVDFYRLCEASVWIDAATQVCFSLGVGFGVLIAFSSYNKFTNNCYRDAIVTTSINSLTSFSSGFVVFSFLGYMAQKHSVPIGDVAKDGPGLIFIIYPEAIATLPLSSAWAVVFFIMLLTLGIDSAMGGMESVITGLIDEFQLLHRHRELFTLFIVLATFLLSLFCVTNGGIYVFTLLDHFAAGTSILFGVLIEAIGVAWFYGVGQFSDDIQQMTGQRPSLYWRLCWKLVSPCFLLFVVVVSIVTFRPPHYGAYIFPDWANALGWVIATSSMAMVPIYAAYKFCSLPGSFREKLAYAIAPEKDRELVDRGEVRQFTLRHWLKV
In short: (§1)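 Single concentration of 10 μM, tested in duplicate as part of a contracted panel of 68 in vitro enzyme and receptor assays. The panel covers common adverse CNS, cardiovascular, pulmonary and genotoxic targets.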

Cytochrome P450 2C19 = Cytochrome P450 2C19 (Homo sapiens, UniProt P33261); assay: Inhibition of CYP2C19; format: ADME
In short: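 Reversible inhibition of CYP isozymes in human liver microsomes, each isozyme with a single probe substrate. CYP3A4 tested with both testosterone and midazolam. IC50 determined.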

Homo sapiens [2] = organism: Homo sapiens; assay: Inhibition of human dopamine […] receptor at 10 uM by radioligand displacement assay; in short: as §1
Rattus norvegicus [3] = organism: Rattus norvegicus; assay: Inhibition of rat sodium channel site 2 at 10 uM by radioligand displacement assay; in short: as §1
[4] = target: Sodium-dependent serotonin transporter (Homo sapiens) (UniProt P31645); assay: Inhibition of human serotonin transporter at 10 uM by radioligand displacement assay; in short: as §1
Sequence of Sodium-dependent serotonin transporter (Homo sapiens) (P31645 whole entry, looked up): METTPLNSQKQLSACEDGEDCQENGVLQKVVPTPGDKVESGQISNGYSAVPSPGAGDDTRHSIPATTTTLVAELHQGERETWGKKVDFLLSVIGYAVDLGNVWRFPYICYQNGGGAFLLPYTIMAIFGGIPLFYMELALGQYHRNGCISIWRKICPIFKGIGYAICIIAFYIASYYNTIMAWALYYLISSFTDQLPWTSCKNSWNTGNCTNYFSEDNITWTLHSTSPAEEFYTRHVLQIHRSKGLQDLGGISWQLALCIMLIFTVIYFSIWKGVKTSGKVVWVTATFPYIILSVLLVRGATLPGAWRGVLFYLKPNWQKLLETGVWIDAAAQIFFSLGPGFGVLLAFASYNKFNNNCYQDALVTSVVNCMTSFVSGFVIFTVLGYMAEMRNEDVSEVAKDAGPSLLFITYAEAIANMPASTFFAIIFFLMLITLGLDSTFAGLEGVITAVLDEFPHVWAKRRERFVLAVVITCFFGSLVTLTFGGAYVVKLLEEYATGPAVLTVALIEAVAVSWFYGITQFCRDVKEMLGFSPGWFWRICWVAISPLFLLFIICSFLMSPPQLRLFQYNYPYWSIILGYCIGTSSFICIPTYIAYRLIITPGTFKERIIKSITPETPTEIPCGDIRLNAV

Rattus norvegicus [5] = assay: Oral bioavailability in Sprague-Dawley rat at 1 mg/kg; format: ADME, organism-based; conditions: in vivo
In short: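 Sprague-Dawley rats received a single bolus of 1 mg/kg, given both intravenously and orally. Plasma PK parameters, including oral bioavailability (F%), were derived from the two routes.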

[6] = target: Adenosine receptor A3 (Homo sapiens) (UniProt P0DMS8); assay: Inhibition of human adenosine A3 receptor at 10 uM by radioligand displacement assay
Sequence of Adenosine receptor A3 (Homo sapiens) (P0DMS8 whole entry): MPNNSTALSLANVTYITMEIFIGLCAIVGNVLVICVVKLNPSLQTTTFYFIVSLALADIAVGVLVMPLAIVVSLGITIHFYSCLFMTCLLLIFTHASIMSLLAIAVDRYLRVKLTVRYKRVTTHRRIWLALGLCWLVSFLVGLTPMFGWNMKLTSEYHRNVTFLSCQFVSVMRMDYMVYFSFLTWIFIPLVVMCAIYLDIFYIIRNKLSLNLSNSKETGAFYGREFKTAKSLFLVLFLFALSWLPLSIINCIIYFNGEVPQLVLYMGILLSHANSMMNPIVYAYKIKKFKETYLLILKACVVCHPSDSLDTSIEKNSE
In short: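 Single concentration of 10 μM, tested in duplicate in a contract panel of 68 in vitro enzyme and receptor binding assays covering common adverse CNS, cardiovascular, pulmonary and genotoxic targets.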

Homo sapiens [7] = organism: Homo sapiens; assay: Inhibition of human nicotinic acetylcholine receptor at 10 uM by radioligand displacement assay; in short: as §1
Mus musculus [8] = assay: Neuroprotective activity in SOD1 G93A mutant B6SJL mouse ALS model assessed as life extension at 20 mg/kg administered qd for 1 week (reference value: 125.7 +/- 4.9 days); format: functional
[9] = target: Pyroglutamylated RF-amide peptide receptor (Homo sapiens) (UniProt Q96P65); assay: Inhibition of human GPR103 receptor at 10 uM by radioligand displacement assay
In short: (§2)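 LeadProfilingScreen panel of 68 in vitro enzyme and receptor assays. Compound tested at 10 μM in duplicate.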

[10] = Half life in mouse microsomes at 5 uM incubated for 1 hr at 37 degC in presence of NADPH; format: ADME, Microsome; conditions: 1 h, 5 µM
[11] = target: Alpha-1B adrenergic receptor (Rattus norvegicus) (UniProt P15823); assay: Inhibition of rat adrenergic alpha1B receptor at 10 uM by radioligand displacement assay; in short: as §1
[12] = Efflux ratio of permeability from basolateral to apical side over apical to basolateral side in human Caco2 cells; format: ADME, cell-based; conditions: Caco-2
[13] = target: Prostaglandin E2 receptor EP4 subtype (Homo sapiens) (UniProt P35408); assay: Inhibition of human prostanoid receptor EP4 at 10 uM by radioligand displacement assay; in short: as §1
Sequence of Prostaglandin E2 receptor EP4 subtype (Homo sapiens) (P35408 whole entry): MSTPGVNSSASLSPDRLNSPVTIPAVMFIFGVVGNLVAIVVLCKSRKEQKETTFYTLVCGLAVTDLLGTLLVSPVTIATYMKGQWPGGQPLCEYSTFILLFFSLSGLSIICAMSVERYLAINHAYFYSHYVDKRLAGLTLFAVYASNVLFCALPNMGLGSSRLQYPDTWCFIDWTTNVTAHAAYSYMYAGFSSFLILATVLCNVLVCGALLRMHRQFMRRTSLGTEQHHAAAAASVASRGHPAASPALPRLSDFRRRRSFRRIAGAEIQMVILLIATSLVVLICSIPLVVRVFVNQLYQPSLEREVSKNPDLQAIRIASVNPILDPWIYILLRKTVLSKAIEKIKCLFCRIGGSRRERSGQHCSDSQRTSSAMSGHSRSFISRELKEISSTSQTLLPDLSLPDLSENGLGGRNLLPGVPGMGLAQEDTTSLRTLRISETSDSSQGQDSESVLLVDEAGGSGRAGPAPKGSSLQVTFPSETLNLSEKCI

[14] = target: L-type calcium channel, dihydropyridine site (Rattus norvegicus, UniProt P22002+P27732+Q02485); assay: Inhibition of rat calcium channel L-type, dihydropyridine site at 10 uM by radioligand displacement assay; in short: as §1
[15] = target: L-type calcium channel, benzothiazepine site (Rattus norvegicus, UniProt P22002+P27732+Q02485); assay: Inhibition of rat calcium channel L-type, benzothiazepine site at 10 uM by radioligand displacement assay; in short: as §1
[16] = Tmax in Sprague-Dawley rat at 1 mg/kg, po; format: ADME, organism-based; set-up: dose 1 mg/kg, route oral; conditions: in vivo
In short: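 Sprague-Dawley rats received a single bolus of 1 mg/kg by i.v. or by oral route. Plasma PK parameters were derived from the plasma concentration profile.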

[17] = Cmax in Sprague-Dawley rat at 1 mg/kg, po; format: ADME, organism-based; set-up: dose 1 mg/kg, route oral; conditions: in vivo
In short: (§3)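 Sprague-Dawley rats given a single 1 mg/kg bolus, intravenous or oral. Plasma PK parameters (AUC, dose-normalised AUC, half-life, clearance, Vss, Cmax, Tmax, oral bioavailability) derived from plasma levels.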

[18] = test system: Superoxide dismutase [Cu-Zn] (Homo sapiens), P00441 [G94A]; assay: Inhibition of SOD1 G93A mutant aggregation-induced cytotoxicity in human HEK293 cells by cytotoxicity protection assay; format: cell-based
Sequence of Superoxide dismutase [Cu-Zn] (Homo sapiens), P00441 [G94A] (P00441 whole entry G94A): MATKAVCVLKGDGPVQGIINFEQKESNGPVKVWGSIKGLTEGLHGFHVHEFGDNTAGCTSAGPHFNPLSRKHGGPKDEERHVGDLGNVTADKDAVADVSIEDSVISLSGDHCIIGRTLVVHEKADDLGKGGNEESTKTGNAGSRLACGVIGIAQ

[19] = Plasma concentration in B6SJL mouse at 300 mg/kg after 6 hrs by mass spectrometry; format: ADME, organism-based; set-up: dose 300 mg/kg
In short: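 Single 300 mg/kg bolus i.p. injection in B6SJL mice; blood and brain collected at 0, 1, 3, 6, 12 and 24 h, flash frozen in liquid nitrogen and stored at -80 °C. Samples analysed by mass spectrometry with ESI ionization in MRM mode.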

Rattus norvegicus [20] = organism: Rattus norvegicus; assay: Inhibition of rat GABAA receptor flunitrazepam site at 10 uM by radioligand displacement assay; in short: as §1
[21] = target: Kappa-type opioid receptor (Homo sapiens) (UniProt P41145); assay: Inhibition of human kappa-type opioid receptor at 10 uM by radioligand displacement assay; in short: as §1
Sequence of Kappa-type opioid receptor (Homo sapiens) (P41145 whole entry): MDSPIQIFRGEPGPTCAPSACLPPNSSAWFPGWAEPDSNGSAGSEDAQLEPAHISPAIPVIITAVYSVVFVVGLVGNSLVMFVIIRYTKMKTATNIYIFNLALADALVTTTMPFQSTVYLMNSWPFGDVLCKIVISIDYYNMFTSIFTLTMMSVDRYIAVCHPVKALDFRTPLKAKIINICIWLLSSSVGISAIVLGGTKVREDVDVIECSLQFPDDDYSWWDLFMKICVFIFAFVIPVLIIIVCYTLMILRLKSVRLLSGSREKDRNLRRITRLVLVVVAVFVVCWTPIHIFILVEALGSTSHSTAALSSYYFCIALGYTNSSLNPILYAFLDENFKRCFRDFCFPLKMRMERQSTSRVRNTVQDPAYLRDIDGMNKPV

[22] = target: Histamine H3 receptor (Homo sapiens) (UniProt Q9Y5N1); assay: Inhibition of human histamine H3 receptor at 10 uM by radioligand displacement assay; in short: as §1
Sequence of Histamine H3 receptor (Homo sapiens) (Q9Y5N1 whole entry): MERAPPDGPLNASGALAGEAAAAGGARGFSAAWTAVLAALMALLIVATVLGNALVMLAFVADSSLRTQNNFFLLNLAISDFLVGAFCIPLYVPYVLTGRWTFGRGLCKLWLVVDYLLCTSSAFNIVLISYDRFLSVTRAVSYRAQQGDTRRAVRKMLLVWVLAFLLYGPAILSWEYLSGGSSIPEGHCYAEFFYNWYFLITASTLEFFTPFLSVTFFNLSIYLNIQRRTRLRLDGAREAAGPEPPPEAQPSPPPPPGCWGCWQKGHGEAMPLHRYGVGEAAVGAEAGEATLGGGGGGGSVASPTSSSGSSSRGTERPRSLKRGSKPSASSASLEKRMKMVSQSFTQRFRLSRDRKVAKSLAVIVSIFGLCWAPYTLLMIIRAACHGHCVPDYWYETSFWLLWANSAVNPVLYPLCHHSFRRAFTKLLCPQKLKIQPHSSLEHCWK

Caco-2 = assay: Apparent permeability from basolateral to apical side in human Caco2 cells; format: ADME, cell-based
[23] = test system: Superoxide dismutase [Cu-Zn] (Homo sapiens), P00441 [G94A]; assay: Inhibition of SOD1 G93A mutant aggregation-induced cytotoxicity in human SH-SY5Y cells by cytotoxicity protection assay; format: cell-based
[24] = target: Glucocorticoid receptor (Homo sapiens) (UniProt P04150); assay: Inhibition of human glucocorticoid receptor at 10 uM by radioligand displacement assay; in short: as §1
Sequence of Glucocorticoid receptor (Homo sapiens) (P04150 whole entry): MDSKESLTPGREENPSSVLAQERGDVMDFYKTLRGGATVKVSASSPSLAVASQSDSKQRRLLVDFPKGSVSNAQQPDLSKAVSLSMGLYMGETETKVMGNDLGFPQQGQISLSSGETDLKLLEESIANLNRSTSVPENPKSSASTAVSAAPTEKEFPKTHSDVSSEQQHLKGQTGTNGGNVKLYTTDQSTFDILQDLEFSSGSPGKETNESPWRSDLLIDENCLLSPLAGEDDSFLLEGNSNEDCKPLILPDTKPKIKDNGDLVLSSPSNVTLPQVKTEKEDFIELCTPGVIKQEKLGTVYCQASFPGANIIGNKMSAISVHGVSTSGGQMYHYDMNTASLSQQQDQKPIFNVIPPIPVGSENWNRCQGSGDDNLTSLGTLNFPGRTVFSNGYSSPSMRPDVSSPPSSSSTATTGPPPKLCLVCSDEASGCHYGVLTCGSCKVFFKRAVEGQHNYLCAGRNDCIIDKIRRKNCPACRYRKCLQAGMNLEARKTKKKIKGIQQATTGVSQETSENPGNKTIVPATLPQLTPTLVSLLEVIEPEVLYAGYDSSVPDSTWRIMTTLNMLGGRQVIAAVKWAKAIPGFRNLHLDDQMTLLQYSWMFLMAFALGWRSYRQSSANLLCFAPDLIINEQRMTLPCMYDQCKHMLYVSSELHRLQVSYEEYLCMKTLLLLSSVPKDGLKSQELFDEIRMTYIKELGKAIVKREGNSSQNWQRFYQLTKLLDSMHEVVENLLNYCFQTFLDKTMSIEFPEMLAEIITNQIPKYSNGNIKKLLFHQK

Rattus norvegicus [25] = assay: Dose normalised AUC in Sprague-Dawley rat at 1 mg/kg, iv; format: ADME, organism-based; set-up: dose 1 mg/kg, route intravenous; conditions: in vivo; in short: as §3
[26] = target: Melatonin receptor type 1A (Homo sapiens) (UniProt P48039); assay: Inhibition of human MT1 receptor at 10 uM by radioligand displacement assay; in short: as §2
Mus musculus [27] = assay: Neuroprotective activity in SOD1 G93A mutant B6SJL mouse ALS model assessed as life extension at 1 mg/kg administered qd for 1 week (reference value: 125.7 +/- 4.9 days); format: functional
[28] = test system: Superoxide dismutase [Cu-Zn] (Homo sapiens), P00441 [G94A]; assay: Inhibition of SOD1 G93A mutant aggregation-induced cytotoxicity in human HeLa cells by cytotoxicity protection assay; format: cell-based
Mus musculus [29] = assay: Neuroprotective activity in SOD1 G93A mutant B6SJL mouse ALS model assessed as life extension at 10 mg/kg administered qd for 1 week (reference value: 125.7 +/- 4.9 days); format: functional
Mus musculus [30] = organism: Mus musculus; assay: Inhibition of mouse IL-1 at 10 uM by radioligand displacement assay; in short: as §1
[31] = target: Androgen receptor (Rattus norvegicus) (UniProt P15207); assay: Inhibition of rat testosterone receptor at 10 uM by radioligand displacement assay; in short: as §1
Sequence of Androgen receptor (Rattus norvegicus) (P15207 whole entry S389L): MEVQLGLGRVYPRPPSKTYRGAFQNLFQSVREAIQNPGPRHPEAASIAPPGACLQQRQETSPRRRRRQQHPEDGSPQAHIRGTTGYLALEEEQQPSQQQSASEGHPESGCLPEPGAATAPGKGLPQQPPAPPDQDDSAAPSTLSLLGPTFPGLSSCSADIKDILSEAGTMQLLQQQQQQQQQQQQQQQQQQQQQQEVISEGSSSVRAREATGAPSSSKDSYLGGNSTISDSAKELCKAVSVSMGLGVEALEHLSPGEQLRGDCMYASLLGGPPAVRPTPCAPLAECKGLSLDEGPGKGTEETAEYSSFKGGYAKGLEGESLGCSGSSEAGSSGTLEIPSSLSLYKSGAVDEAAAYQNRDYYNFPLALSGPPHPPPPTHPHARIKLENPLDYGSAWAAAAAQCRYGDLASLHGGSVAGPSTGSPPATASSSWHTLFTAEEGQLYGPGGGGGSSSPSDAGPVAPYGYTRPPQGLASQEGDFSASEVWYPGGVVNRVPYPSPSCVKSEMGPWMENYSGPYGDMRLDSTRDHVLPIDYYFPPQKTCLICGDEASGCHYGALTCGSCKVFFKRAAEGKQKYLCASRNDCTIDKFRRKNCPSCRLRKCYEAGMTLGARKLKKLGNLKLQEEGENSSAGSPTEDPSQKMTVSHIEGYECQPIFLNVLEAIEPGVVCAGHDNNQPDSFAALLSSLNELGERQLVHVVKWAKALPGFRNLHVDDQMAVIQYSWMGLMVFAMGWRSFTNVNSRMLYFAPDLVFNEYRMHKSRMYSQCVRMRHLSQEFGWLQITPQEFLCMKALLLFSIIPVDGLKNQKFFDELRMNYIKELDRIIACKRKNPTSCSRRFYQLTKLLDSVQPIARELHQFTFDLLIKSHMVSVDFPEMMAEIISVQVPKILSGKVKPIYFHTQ

SMILES: O=c1cc(COc2cc(Cl)cc(Cl)c2)[nH][nH]1
- inhibition [1]: 11%
- IC50 (Cytochrome P450 2C19): 20 µM
- inhibition (Homo sapiens [2]): 14%
- inhibition (Rattus norvegicus [3]): 4%
- inhibition [4]: -6%
- F (Rattus norvegicus [5]): 27%
- inhibition [6]: 6%
- inhibition (Homo sapiens [7]): 7%
- Survival (Mus musculus [8]): 142.5 days
- inhibition [9]: 3%
- t1/2 [10]: 36 min
- inhibition [11]: 0%
- efflux ratio [12]: 0.4
- inhibition [13]: -8%
- inhibition at 10 µM [14]: -5%
- inhibition at 10 µM [15]: -2%
- Tmax [16]: 15 min
- Cmax [17]: 39 ng/mL
- inhibition [18]: Active
- concentration at 6 h [19]: 347 µM
- inhibition (Rattus norvegicus [20]): 12%
- inhibition [21]: -9%
- inhibition [22]: 15%
- Papp (Caco-2): 14.1 ×10⁻⁶ cm/s
- inhibition [23]: Active
- inhibition [24]: 4%
- AUC/dose (Rattus norvegicus [25]): 184 ng·h/mL/mg/kg
- inhibition [26]: 3%
- Survival (Mus musculus [27]): 129.2 days
- inhibition [28]: Active
- Survival (Mus musculus [29]): 135 days
- inhibition (Mus musculus [30]): 3%
- inhibition [31]: 3%
